Assay results reported in BindingDB's records for doi:10.1016/j.bmc.2016.04.060 (Chugai Pharmaceutical, 2016).

Molecular target: Phosphatidylinositol 3-kinase regulatory subunit alpha/4,5-bisphosphate 3-kinase catalytic subunit alpha isoform (Homo sapiens, UniProt P27986+P42336)
Assay: Inhibition of human PI3K p110alpha/p85alpha expressed in baculovirus preincubated for 20 mins followed by addition of phosphorylate phosphatidylinositol-4,5-bisphosphate as substrate and ATP measured after 15 mins by AlphaScreen competition assay
Procedure, shortened: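 Purified baculovirus-expressed human p110/p85α preincubated with compound 20 min at room temperature. Then 4 µM PI(4,5)P2 and 10 µM ATP (5 mM Hepes pH 7.5, 2.5 mM MgCl2) added for 15 min at 37 °C. PIP3 product detected by AlphaScreen competition using GST-GRP1, biotin-PIP3 and anti-GST acceptor/streptavidin donor beads, 1 h at room temperature.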

Phosphatidylinositol 3-kinase regulatory subunit alpha/4,5-bisphosphate 3-kinase catalytic subunit alpha isoform, sequence (P27986 whole entry, canonical isoform): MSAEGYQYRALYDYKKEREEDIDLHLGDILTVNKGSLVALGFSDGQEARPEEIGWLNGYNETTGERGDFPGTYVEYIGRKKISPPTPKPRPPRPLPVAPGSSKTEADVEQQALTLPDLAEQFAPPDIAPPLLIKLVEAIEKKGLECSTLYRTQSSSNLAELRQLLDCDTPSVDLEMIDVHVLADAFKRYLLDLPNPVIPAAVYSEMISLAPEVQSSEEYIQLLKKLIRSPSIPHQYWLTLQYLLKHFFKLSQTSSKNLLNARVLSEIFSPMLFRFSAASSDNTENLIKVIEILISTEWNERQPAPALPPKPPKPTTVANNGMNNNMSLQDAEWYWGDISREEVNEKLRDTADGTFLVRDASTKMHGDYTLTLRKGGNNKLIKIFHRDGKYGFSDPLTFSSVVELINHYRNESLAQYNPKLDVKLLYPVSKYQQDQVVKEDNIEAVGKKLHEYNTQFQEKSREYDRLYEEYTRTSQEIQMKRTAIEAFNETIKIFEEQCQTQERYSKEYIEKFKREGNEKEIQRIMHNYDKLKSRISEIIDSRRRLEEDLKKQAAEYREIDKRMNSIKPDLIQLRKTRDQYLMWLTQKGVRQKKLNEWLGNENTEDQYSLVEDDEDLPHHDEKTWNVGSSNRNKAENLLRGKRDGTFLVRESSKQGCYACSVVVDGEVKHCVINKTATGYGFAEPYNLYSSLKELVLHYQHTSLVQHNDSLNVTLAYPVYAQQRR
Phosphatidylinositol 3-kinase regulatory subunit alpha/4,5-bisphosphate 3-kinase catalytic subunit alpha isoform, sequence (P42336 whole entry, canonical isoform): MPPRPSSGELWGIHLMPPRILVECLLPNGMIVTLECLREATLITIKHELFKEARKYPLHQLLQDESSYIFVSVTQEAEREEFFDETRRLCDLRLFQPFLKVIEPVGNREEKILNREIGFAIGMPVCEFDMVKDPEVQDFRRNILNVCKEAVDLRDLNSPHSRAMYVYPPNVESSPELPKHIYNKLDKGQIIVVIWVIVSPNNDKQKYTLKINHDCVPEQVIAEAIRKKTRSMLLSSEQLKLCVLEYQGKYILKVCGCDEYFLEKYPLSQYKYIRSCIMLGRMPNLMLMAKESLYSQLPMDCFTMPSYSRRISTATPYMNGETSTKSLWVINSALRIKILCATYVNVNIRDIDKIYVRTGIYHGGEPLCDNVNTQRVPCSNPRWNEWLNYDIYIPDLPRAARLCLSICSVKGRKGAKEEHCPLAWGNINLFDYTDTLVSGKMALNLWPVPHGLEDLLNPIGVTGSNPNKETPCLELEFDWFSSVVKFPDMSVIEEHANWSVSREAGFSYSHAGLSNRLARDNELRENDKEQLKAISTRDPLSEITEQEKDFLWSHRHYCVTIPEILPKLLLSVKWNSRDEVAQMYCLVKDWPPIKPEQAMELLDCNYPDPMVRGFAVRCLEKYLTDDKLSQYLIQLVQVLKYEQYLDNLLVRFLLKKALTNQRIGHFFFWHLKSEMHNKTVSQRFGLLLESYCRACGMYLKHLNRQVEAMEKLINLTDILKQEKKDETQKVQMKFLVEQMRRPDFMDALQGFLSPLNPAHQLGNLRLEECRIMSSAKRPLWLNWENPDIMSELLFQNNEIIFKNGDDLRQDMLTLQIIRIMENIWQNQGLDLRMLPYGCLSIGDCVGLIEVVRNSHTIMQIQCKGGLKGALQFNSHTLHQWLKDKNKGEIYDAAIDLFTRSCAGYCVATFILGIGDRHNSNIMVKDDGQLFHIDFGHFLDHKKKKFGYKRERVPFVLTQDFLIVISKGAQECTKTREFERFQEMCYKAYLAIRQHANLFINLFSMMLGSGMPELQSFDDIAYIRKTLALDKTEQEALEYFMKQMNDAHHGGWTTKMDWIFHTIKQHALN

| Structure (SMILES) | IC50 [nM] |
| --- | --- |
| CCN1CCN(c2cc(F)c(NC(=O)N3CCc4c(-c5cnc(N)nc5)nc(N5CCOCC5)nc43)c(F)c2)CC1 | 22 |
| CCN1CCN(c2ccc(NC(=O)N3CCc4c(-c5cnc(N)nc5)nc(N5CCOCC5)nc43)c(C)c2)CC1 | 10 |
